Assay results published in ChEMBL document CHEMBL1150052, “A colorimetric microassay for the detection of agents that interact with DNA” (J Nat Prod, 1992).
Converted amounts (≈) assume the structure as drawn.

Legend:
Nucleic Acid = assay: Displacement of methyl green from DNA after 24 hrs by microtiter assay; assay type: nucleic-acid assay
Summary of the method: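 Complex: DNA–methyl green reagent (20 mg/100 ml) in 0.05 M Tris-HCl pH 7.5 with 7.5 mM MgSO4, stirred 24 h at 37°. Samples dried from EtOH in wells, then complex added. A630 read at once and after 24 h dark at ambient temperature. Final corrected for initial, normalized to untreated complex. IC50 for 50% decrease by linear regression on semi-log plot; n = 3 to 5.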

Calf thymus DNA = assay: Displacement of ethidium bromide from calf thymus type 1 DNA after 4 hrs by microtiter assay

Row | IC50 (Nucleic Acid) | Compound | IC50 (Calf thymus DNA)
1 | 37 µg/mL (≈ 81.8 µM) | CCOc1ccc(-c2nc3cc(-c4nc5cc(N6CCN(C)CC6)ccc5[nH]4)ccc3[nH]2)cc1 | 33 µg/mL (≈ 72.9 µM)
2 | 20 µg/mL (≈ 40.3 µM) | COc1cc2c(oc(=O)c3cc(C)cc(OC)c32)c2c([C@@H]3O[C@H](C)[C@H](O)[C@@](C)(O)[C@H]3O)ccc(O)c12 [CHRYSOMYCIN B] | 
3 | 30 µg/mL (≈ 56.9 µM) | COc1cccc2c1C(=O)c1c(O)c3c(c(O)c1C2=O)C[C@@](O)(C(C)=O)C[C@@H]3O[C@H]1C[C@H](N)[C@H](O)[C@H](C)O1 [DAUNORUBICIN] | 2 µg/mL (≈ 3.79 µM)
4 | 67 µg/mL (≈ 238 µM) | N=C(N)c1ccc(/N=N/Nc2ccc(C(=N)N)cc2)cc1 [DIMINAZENE] | 59 µg/mL (≈ 210 µM)
5 | 17 µg/mL (≈ 23.3 µM) | C/C=C\C1OC1(C)c1cc(=O)c2c(C)cc3c(c2o1)C(=O)c1c(O)c([C@H]2C[C@@](C)(N(C)C)[C@H](O)[C@H](C)O2)cc([C@@H]2C[C@H](N(C)C)[C@@H](O)[C@@H](C)O2)c1C3=O (some centres not stated) [RUBIFLAVIN] | 13 µg/mL (≈ 17.8 µM)
6 | 18 µg/mL (≈ 37.4 µM) | Cn1cc(NC(=O)c2cc(NC(=O)c3cc(NC=O)cn3C)cn2C)cc1C(=O)NCCC(=N)N [STALLIMYCIN] | 4.3 µg/mL (≈ 8.93 µM)

Row | Compound | IC50 (Nucleic Acid) | IC50 (Calf thymus DNA)
7 | COc1c(O)c2c(c3cc(C(=O)N4CCc5c4c(O)c(OC)c4[nH]c(C(=O)N6C[C@H]7C[C@@]78C6=CC(=O)c6[nH]cc(C)c68)cc54)[nH]c13)CCN2C(N)=O [(+)-CC-1065] | 62 µg/mL (≈ 88.1 µM) | 26 µg/mL (≈ 36.9 µM)
8 | COC(=O)C(O)(c1cc2c(c3oc([C@]4(C)C[C@@H]4C)cc(=O)c13)C(=O)c1c(ccc([C@H]3C[C@](C)(N(C)C)[C@H](O[C@@H]4C[C@H](OC)[C@H](O)[C@@H](C)O4)[C@H](C)O3)c1O)C2=O)[C@H]1O[C@H](C)[C@@H](O)[C@@H](OC)[C@@H]1O (some centres not stated) [ALTROMYCIN B] | 67 µg/mL (≈ 72.5 µM) | 44 µg/mL (≈ 47.6 µM)
9 | C/C=C\C1OC1(C)c1cc(=O)c2c(C)cc3c(c2o1)C(=O)c1c(O)c([C@H]2C[C@](C)(N(C)C)[C@@H](OC(C)=O)[C@@H](C)O2)cc([C@@H]2C[C@H](N(C)C)[C@@H](O)[C@@H](C)O2)c1C3=O (some centres not stated) [PLURAMYCIN] | 51 µg/mL (≈ 66 µM) | 3.6 µg/mL (≈ 4.66 µM)
